Reference: article PMC9868102 (Cell chemical biology, 2023)
“Also recorded” adds a separate entry of the source. Blank lines part the entries; values can stand above or below the molecule they belong to.

What was measured:
[1] = system: clathrin mediated endocytosis / LRP-1 in NRK cells; test: Inhibition of clathrin/LRP-1 mediated endocytosis of 33mer and α2M in NRK cells; format: cell-based, rat; details: for inhibition of large endocytic puncta (33mer + α2M): 12.5 mM MβCD, 20 μM Dyno-4a, 25 μM Pitstop
Outline: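 Clathrin-endocytosis inhibitors used on NRK cells: MβCD 12.5 mM, Dyno-4a 20 μM, Pitstop 25 μM; Pitstop added 30 min before the other treatments. Then labelled α2M and Cy5-33mer for 1.5 h, HBSS washes, 2% PFA fix, DAPI, confocal for large double-labelled puncta.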

NRK cells = test: Endocytosis of fluorescent α2M in NRK cells with TG2 inhibitors or substrates; format: cell-based, rat
Outline: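 Rat NRK cells kept in DMEM, split 1:4 to 1:10 every 2-4 days, and imaged as adherent cultures. Small-molecule inhibitors go on 30 min ahead of other additions. Recombinant α2M is purified from culture supernatant by zinc-affinity chromatography and then SEC. After 1.5 h, cells are washed 3× in HBSS, fixed in 2% PFA/PBS for 10 min at RT, DAPI-stained, and imaged by confocal microscopy under low light.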

wild-type MEFs = test: Labeling of wild-type MEFs by TG2 activity probes; format: cell-based, mouse; details: for labeling/staining pattern: 1 μM HB230 (3 h) with 10 μM TRX, 5BP at 100 μM
Outline: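 MEFs were grown in DMEM and seeded on glass-bottom plates for 3 days. TG2-knockout controls were E14.5 MEFs immortalised with SV40 large T. Media were replaced, then probe was added with recombinant human TRX for the whole 3 h treatment. Cells were washed in HBSS, fixed in 2% PFA for 10 min at RT, and stained with DAPI. Imaging was confocal with a 63x oil objective; probe was read on the 647 nm channel.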

human TG2 [2] = target: T1, human TG2 (Homo sapiens, UniProt P21980); details: nucleophilic substrate; cited from earlier work
T1 sequence (P21980 1-687): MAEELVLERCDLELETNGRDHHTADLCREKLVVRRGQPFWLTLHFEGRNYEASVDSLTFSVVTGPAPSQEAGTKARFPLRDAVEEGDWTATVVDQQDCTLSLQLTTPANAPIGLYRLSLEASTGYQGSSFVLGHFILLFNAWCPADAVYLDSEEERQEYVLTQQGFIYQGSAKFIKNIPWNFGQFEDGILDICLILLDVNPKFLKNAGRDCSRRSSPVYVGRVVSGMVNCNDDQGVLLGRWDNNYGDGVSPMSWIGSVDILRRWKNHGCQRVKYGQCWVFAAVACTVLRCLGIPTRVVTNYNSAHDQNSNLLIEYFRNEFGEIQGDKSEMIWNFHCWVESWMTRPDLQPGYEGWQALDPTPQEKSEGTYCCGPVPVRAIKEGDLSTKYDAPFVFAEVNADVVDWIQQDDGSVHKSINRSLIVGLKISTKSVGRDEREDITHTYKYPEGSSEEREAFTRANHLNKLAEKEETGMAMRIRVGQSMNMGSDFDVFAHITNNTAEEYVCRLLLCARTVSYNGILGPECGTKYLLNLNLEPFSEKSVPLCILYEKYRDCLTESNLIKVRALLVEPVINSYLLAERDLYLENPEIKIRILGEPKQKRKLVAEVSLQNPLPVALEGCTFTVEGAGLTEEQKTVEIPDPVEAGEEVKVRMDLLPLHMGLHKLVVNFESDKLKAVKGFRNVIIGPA

wild-type BMDCs = test: Uptake by BMDCs from wild-type mice; format: cell-based, mouse
Outline: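 Bone marrow flushed from tibia and femur of female C57BL6 or TG2-knockout mice, red cells removed. Cells seeded at 2x10^6 per 10-cm dish in RPMI/10% FBS with 10 ng/mL GM-CSF, fed on days 3 and 6, suspension cells harvested day 8. Probed with HB230 or Cy5-33mer; confocal, DAPI counterstain.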

[3] = system: wild-type bone marrow derived macrophages (BMM); test: Uptake by bone marrow derived macrophages from wild-type mice; format: cell-based, mouse; details: ± α2M; triplicates
Outline: (§1)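 Bone marrow from female C57BL6 or TG2-knockout mice, red cells removed, plated at 8x10^6 cells in RPMI/10% FBS with 20 ng/mL M-CSF. Fed on days 2 and 4, adherent cells harvested with 5 mM EDTA on day 5. Cy5-33mer uptake imaged by confocal; triplicates, mean ± SD.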

TG2-knockout BMM = test: Uptake by bone marrow derived macrophages from TG2-knockout mice; format: cell-based, mouse; details: triplicates
Outline: as §1

human TG2 [4] = target: T1, human TG2; test: TG2 steady-state kinetics of substrates, wild-type TG2 ± α2M and vs pH; format: biochemical; details: for kcat: 200 mM MOPS pH 7.2, 5 mM CaCl2, 25 °C, 1 μM TG2, triplicate
Outline: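 His6-tagged human TG2 from E. coli BL21(DE3) was purified by Ni-NTA and anion exchange, reduced, and desalted into PBS. It was assayed at 1 μM final, ± recombinant human α2M (Expi293F-expressed), with GDH/α-ketoglutarate/NADH coupling in 200 mM MOPS pH 7.2 with 5 mM CaCl2. Substrate was Ac-PQLPF-NH2 unless otherwise specified. Absorbance at 340 nm was followed for 60 min at 25 °C. Steady-state rates came from linear progress-curve slopes; triplicate.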

[5] = target: T2, TG2 derivative lacking the C-terminal β-barrel domain (Homo sapiens, UniProt P21980); test: Kinetics of truncated TG2 lacking the C-terminal β-barrel domain; format: biochemical; details: pH 7.2, 25 °C, triplicate
T2 sequence (P21980 1-586): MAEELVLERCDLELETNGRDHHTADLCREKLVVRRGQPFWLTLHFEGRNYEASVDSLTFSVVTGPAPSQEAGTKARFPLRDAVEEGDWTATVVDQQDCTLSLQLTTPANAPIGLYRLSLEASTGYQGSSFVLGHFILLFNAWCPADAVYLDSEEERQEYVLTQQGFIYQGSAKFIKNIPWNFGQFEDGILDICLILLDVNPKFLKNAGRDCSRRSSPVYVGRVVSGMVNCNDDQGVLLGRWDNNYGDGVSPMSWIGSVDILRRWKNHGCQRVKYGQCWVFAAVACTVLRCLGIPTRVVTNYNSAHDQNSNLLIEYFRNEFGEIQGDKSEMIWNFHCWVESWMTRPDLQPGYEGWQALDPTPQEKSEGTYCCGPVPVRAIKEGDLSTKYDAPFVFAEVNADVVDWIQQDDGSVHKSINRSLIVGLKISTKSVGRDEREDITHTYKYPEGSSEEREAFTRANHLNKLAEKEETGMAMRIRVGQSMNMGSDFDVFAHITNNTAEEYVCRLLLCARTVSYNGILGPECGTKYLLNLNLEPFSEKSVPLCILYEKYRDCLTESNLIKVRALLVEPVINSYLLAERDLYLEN
Outline: (§2)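 Truncated human TG2 constructs with N-terminal His tags (residues 1-586 lacking β2; residues 1-460 lacking β1 and β2) were expressed in Rosetta2 E. coli and purified by Ni, anion exchange and SEC. The assay was GDH-coupled: 200 mM MOPS pH 7.2, 5 mM CaCl2, 10 mM α-ketoglutarate, 18 U/mL GDH, 0.5 mM NADH and Ac-PQLPF-NH2. Reduced enzyme was at 1 μM final, ± Expi293F-expressed human α2M. NADH loss was read at 340 nm for 60 min at 25 °C. Rates came from linear slopes; triplicate.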

[6] = target: T3, TG2 derivative harboring the N-terminal and catalytic domains but lacking both β-barrel domains (Homo sapiens, UniProt P21980); test: Kinetics of truncated TG2 lacking both β-barrel domains; format: biochemical; details: pH 7.2, 25 °C, triplicate
T3 sequence (P21980 1-460): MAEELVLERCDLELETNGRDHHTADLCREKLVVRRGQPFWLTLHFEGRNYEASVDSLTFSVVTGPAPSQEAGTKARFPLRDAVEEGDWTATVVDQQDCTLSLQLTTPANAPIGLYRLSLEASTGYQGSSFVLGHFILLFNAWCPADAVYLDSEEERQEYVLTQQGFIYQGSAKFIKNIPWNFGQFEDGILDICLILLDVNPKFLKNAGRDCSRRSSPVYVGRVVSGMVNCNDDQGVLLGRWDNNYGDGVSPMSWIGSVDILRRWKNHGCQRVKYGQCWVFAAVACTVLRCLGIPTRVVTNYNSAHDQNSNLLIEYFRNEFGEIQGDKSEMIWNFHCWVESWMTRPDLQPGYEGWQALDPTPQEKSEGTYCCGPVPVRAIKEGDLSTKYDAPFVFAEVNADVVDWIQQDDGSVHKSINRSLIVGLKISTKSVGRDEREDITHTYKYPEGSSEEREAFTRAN
Outline: as §2

[7] = system: 9022 cells (HLA-DQ2 homozygous B-cell line); test: Cell surface presentation by HLA-DQ2 expressing 9022 B cells; format: cell-based, human; details: 20 min prior to α2M and 33mer
Outline: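 EBV-immortalised HLA-DQ2-homozygous B cells in RPMI with 10% FBS and 1% PenStrep, pelleted, resuspended and left 20 min at 37 °C to adhere on poly-L-lysine-coated glass. Cy5-33mer, α2M and 100 nM recombinant human TG2 (E. coli, His6) added for 2.5 h. Anti-HLA-DQ2 (1:50) then Alexa 488 secondary, each 20 min on ice, fixed, DAPI, confocal. Cells with surface HLA-DQ2/Cy5 overlay scored; 2-4 frames of 3-6 replicates.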

human TG2 [8] = target: T1, human TG2; details: oxidant; without active site occupancy; cited from earlier work

Molecule: methyl-β-cyclodextrin [MβCD]
inhibition of large endocytic puncta (33mer + α2M) [1]: strong inhibition of α2M and peptide colocalization as large endocytic puncta; also recorded: abrogate the appearance of large puncta

Molecule: fibronectin
endocytosis of fibronectin / effect on α2M puncta (NRK cells; 100 μg/mL fluorescent α2M, increasing exogenous fibronectin): dose-dependence increase in the abundance of large but not small puncta; also recorded: endocytosis of extracellular fibronectin via this pathway

Molecule: NCCCCCNC(=O)CCCC[C@@H]1SC[C@@H]2NC(=O)N[C@@H]21 [5-BP, 5-biotinamidopentylamine]
labeling/staining pattern (wild-type MEFs): label bound to extracellular matrix proteins (e.g., fibronectin) in a predictably fibrous pattern
labeling/staining pattern (wild-type MEFs; listed as 5BP): fibrous incorporation pattern
TG2 substrate activity in words (human TG2 [2]): relatively weak nucleophilic substrate

Molecule: H-LQLQPFPQPQLPYPQPQLPYPQPQLPYPQPQPF-Rink resin [SulfoCy5-native-33mer]
uptake by wild-type BMDCs (wild-type BMDCs): take up HB230 and 33mer
uptake by wild-type BMM [3]: robustly internalized the 33mer in the presence, but not absence, of α2M
uptake by TG2-knockout BMM (TG2-knockout BMM): do not internalize 33mer

kcat (human TG2 [4]; absence of α2M): 0.583 ± 0.017 s⁻¹
kcat (human TG2 [4]; presence of α2M): 0.483 ± 0.017 s⁻¹
kcat ([5]; absence of α2M): 0.15 ± 0.017 s⁻¹
kcat ([5]; presence of α2M): 0.13 ± 0.017 s⁻¹
kcat ([6]; absence of α2M): 0.12 ± 0.0033 s⁻¹
kcat ([6]; presence of α2M): 0.12 ± 0.005 s⁻¹
Molecule: AC-PQLPF-NH2

Molecule: TG2: recombinant human transglutaminase 2
pH-dependence of TG2 catalytic activity (human TG2 [4]; deamidation of Ac-PQLPF-NH2, pH 4.2-7.2, steady-state, triplicates): preserved upon acidification until at least pH 5

Molecule: O=C1NC(=NS(=O)(=O)c2cccc3ccccc23)S/C1=C\c1ccc(Br)cc1 [Pitstop-2]
inhibition of large endocytic puncta (33mer + α2M) [1]: strong inhibition of α2M and peptide colocalization as large endocytic puncta
inhibition of large endocytic puncta (33mer + α2M) ([1]; listed as Pitstop): abrogate the appearance of large puncta
effect of Pitstop on cell surface 33mer [7]: dose-dependent reduction of cell-surface 33mer labeling

Molecule: NCCSSCCN [cystamine, reference compound]
effect on α2M internalization (large puncta) (NRK cells; fluorescent α2M 100 μg/mL, CK805 10 μM, cystamine 100 μM): unable to promote rapid internalization of fluorescent α2M; also recorded: do not yield the larger puncta at saturating concentrations
TG2 inactivation mechanism in words (human TG2 [8]): inactivates TG2 by promoting C370-C371 disulfide bond formation

Molecule: O=C(N/N=C/c1cc(O)c(O)cc1O)c1cc2ccccc2cc1O [Dyno-4a]
inhibition of large endocytic puncta (33mer + α2M) [1]: strong inhibition of α2M and peptide colocalization as large endocytic puncta; also recorded: abrogate the appearance of large puncta

B1: RAP: potent endogenous antagonist of α2M binding to LRP-1, receptor associated protein (protein, UniProt P30533 35-357, looked up)
Alpha-2-macroglobulin …: YSREKNQPKPSPKRESGEEFRMEKLNQLWEKAQRLHLPPVRLAELHADLKIQERDELAWKKLKLDGLDEDGEKEARLIRNLNVILAKYGLDGKKDARQVTSNSLSGTQEDGLDDPRLEKLWHKAKTSGKFSGEELDKLWREFLHHKEKVHEYNVLLETLSRTEEIHENVISPSDLSDIKGSVLHSRHTELKEKLRSINQGLDRLRRVSHQGYSTEAEFEEPRVIDLWDLAQSANLTDKELEAFREELKHFEAKIEKHNHYQKQLEIAHEKLRHAESVGDGERVSRSREKHALLEGRTKELGYTVKKHLQDLSGRISRARHNEL
inhibition of large 33mer-containing puncta by LRP-1 antagonist ([1]; RAP prior to Cy5-33mer and α2M): inhibits the formation of large 33mer-containing puncta; also recorded: fully ablated the formation of large puncta

B2: TRX: recombinant human thioredoxin (protein, UniProt P10599 2-105, looked up)
Thioredoxin: VKQIESKTAFQEALDAAGDKLVVVDFSATWCGPCKMIKPFFHSLSEKYSNVIFLEVDVDDCQDVASECEVKCMPTFQFFKKGQKVGEFSGANKEKLEATINELV
dependence of probe labeling on TRX (wild-type MEFs; TRX added for duration of HB230 treatment): strongly dependent
